In ChEMBL document CHEMBL4251693, “Indolylmaleimide Derivative IM-17 Shows Cardioprotective Effects in Ischemia-Reperfusion Injury” (ACS Med Chem Lett, 2018):
Each block holds one compound with its values, some of them ahead of it. Calls of active or inactive are those of the source. No cut-off for these calls is given here. Peptide text beside a SMILES is read from it. * marks the point of attachment. Cbz = O=C(OCc1ccccc1)*

How the values were obtained:
HL-60 [1] = test: Cytoprotective activity against H2O2-induced necrosis in human HL60 cells incubated for 1 hr followed by H2O2 stimulation by LDH release assay; type: functional, cell-based; conditions: HL-60, 1 h
In short: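 Necrosis of HL-60 cells induced by H2O2 and quantified as lactate dehydrogenase release from the cytosol; IC50 derived.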

Rattus norvegicus [2] = test: Toxicity in Sprague-Dawley rat ischemia reperfusion-induced arrhythmia model assessed as mortality at 3 mg/kg, iv administered 1 min before reperfusion (reference value: 75%); type: organism-based; conditions: in vivo
Rattus norvegicus [3] = test: Cardioprotective activity against Sprague-Dawley rat ischemia reperfusion-induced arrhythmia model assessed as ventricular fibrillation time at 3 mg/kg, iv administered 1 min before reperfusion (reference value: 96.3 +/- 24.1 sec); type: functional
Rattus norvegicus [4] = test: Toxicity in Sprague-Dawley rat ischemia reperfusion-induced arrhythmia model assessed as mortality at 3 mg/kg, iv administered 5 mins before ischemia (reference value: 60%); type: organism-based; conditions: in vivo
Rattus norvegicus [5] = test: Toxicity in Sprague-Dawley rat ischemia reperfusion-induced arrhythmia model assessed as mortality at 1 mg/kg, iv administered 5 mins before ischemia (reference value: 60%); type: organism-based; conditions: in vivo
Rattus norvegicus [6] = test: Cardioprotective activity against Sprague-Dawley rat ischemia reperfusion-induced arrhythmia model assessed as ventricular fibrillation time at 3 mg/kg, iv administered 5 mins before ischemia (reference value: 95.3 +/- 13 sec); type: functional
Rattus norvegicus [7] = test: Cardioprotective activity against Sprague-Dawley rat ischemia reperfusion-induced arrhythmia model assessed as ventricular fibrillation time at 1 mg/kg, iv administered 5 mins before ischemia (reference value: 95.3 +/- 13 sec); type: functional
HL-60 [8] = test: Cytoprotective activity against H2O2-induced necrosis in human HL60 cells assessed as increase in cell viability at 10 to 100 uM incubated for 1 hr followed by H2O2 stimulation measured after 3 hrs by Alamar blue assay; type: functional, cell-based
In short: (§1)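 HL-60 cells treated with H2O2 (100 μM, 3 h) with or without various cell death inhibitors (cyclophilin D, PARP-1, necroptosis, autophagy). Viability read by AlamarBlue.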

Heart [9] = test: Cardioprotective activity against Langendorff isolated Sprague-Dawley rat heart ischemia-reperfusion injury model assessed as suppression of creatine kinase release at 0.3 uM administered for 10 mins as infusion followed by 30 mins of global ischemia and 60 mins of reperfusion; type: functional, tissue-based
In short: (§2)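 Isolated rat hearts perfused in Langendorff mode with Krebs-Henseleit buffer. Compound (HCl salt) added to the perfusate for 10 min before no-flow global ischemia of 30 min, then 60 min reperfusion with flow restored. Left ventricular developed pressure recovery taken as heart function; creatine kinase released from myocardium taken as membrane integrity marker.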

H9c2 [10] = test: Cytoprotective activity against TBHP-induced necrosis in rat H9c2 cells incubated for 4 hrs by LDH release assay; type: functional, cell-based; conditions: H9c2, 4 h
In short: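 Rat cardiomyoblast H9c2 cells treated with TBHP (300 μM) with or without test compound; necrotic cell death quantified by LDH release assay.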

Heart [11] = test: Cardioprotective activity against Langendorff isolated Sprague-Dawley rat heart ischemia-reperfusion injury model assessed as improvement in LVDP at 0.3 uM administered for 10 mins as infusion followed by 30 mins of global ischemia and 60 mins of reperfusion; type: functional, tissue-based; in short: as §2
[12] = Stability in rat liver S9 fraction at 5 uM after 30 mins by HPLC method; type: ADME, subcellular; conditions: s9, 0.5 h
H9c2 [13] = test: Cytotoxicity against rat H9c2 cells at 30 uM; type: cell-based; conditions: h9c2, 30 µM
HL-60 [14] = test: Cytoprotective activity against H2O2-induced necrosis in human HL60 cells assessed as increase in cell viability at 1 to 5 mM incubated for 1 hr followed by H2O2 stimulation measured after 3 hrs by Alamar blue assay; type: functional, cell-based; in short: as §1
HL-60 [15] = test: Cytoprotective activity against actinomycin D-induced apoptosis in human HL60 cells assessed as increase in cell viability at 100 uM incubated for 1 hr followed by actinomycin D stimulation measured after 6 hrs by Alamar blue assay; type: functional, cell-based
In short: (§3)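 HL-60 cells given a death inducer with or without test agent (10 μM) or Z-VAD (100 μM). Inducers were actinomycin D 1 μM for 6 h, camptothecin 1 μM for 6 h, etoposide 100 μM for 4 h, FasL 100 ng/mL for 18 h, H2O2 100 μM for 3 h, and TBHP 30 μM for 3 h. Viability read by AlamarBlue.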

HL-60 [16] = test: Cytoprotective activity against H2O2-induced apoptosis in human HL60 cells assessed as increase in cell viability at 100 uM incubated for 1 hr followed by H2O2 stimulation measured after 4 hrs by phase contrast microscopy; type: functional, cell-based
In short: (§4)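 HL-60 cells exposed to low-level H2O2 (30 μM, 4 h) with or without test agent (10 μM) or Z-VAD (100 μM). Viability read by AlamarBlue; morphology by phase-contrast imaging.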

Jurkat [17] = test: Cytoprotective activity against FasL-induced apoptosis in human Jurkat cells assessed as increase in cell viability at 100 uM incubated for 1 hr followed by FasL stimulation measured after 18 hrs by phase contrast microscopy; type: functional, cell-based
In short: (§5)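 Jurkat cells exposed to FasL (100 ng/mL, 18 h) with or without test agent (10 μM) or Z-VAD (100 μM). Viability measured by AlamarBlue and morphology by phase-contrast imaging.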

HL-60 [18] = test: Cytoprotective activity against TBHP-induced necrosis in human HL60 cells assessed as increase in cell viability at 100 uM incubated for 1 hr followed by TBHP stimulation measured after 3 hrs by Alamar blue assay; type: functional, cell-based
HL-60 [19] = test: Cytoprotective activity against etoposide-induced apoptosis in human HL60 cells assessed as increase in cell viability at 100 uM incubated for 1 hr followed by etoposide stimulation measured after 4 hrs by Alamar blue assay; type: functional, cell-based; in short: as §3
HL-60 [20] = test: Cytoprotective activity against H2O2-induced necrosis in human HL60 cells assessed as increase in cell viability at 100 uM incubated for 1 hr followed by H2O2 stimulation measured after 3 hrs by Alamar blue assay; type: functional, cell-based; in short: as §3
HL-60 [21] = test: Cytoprotective activity against H2O2-induced apoptosis in human HL60 cells assessed as increase in cell viability at 100 uM incubated for 1 hr followed by H2O2 stimulation measured after 4 hrs by Alamar blue assay; type: functional, cell-based; in short: as §4
HL-60 [22] = test: Cytoprotective activity against Fas ligand-induced apoptosis in human HL60 cells assessed as increase in cell viability at 100 uM incubated for 1 hr followed by Fas ligand stimulation measured after 18 hrs by Alamar blue assay; type: functional, cell-based; in short: as §3
HL-60 [23] = test: Cytoprotective activity against camptothecin-induced apoptosis in human HL60 cells assessed as increase in cell viability at 100 uM incubated for 1 hr followed by camptothecin stimulation measured after 6 hrs by Alamar blue assay; type: functional, cell-based; in short: as §3
Jurkat [24] = test: Cytoprotective activity against FasL-induced apoptosis in human Jurkat cells assessed as increase in cell viability at 100 uM incubated for 1 hr followed by FasL stimulation measured after 18 hrs by Alamar blue assay; type: functional, cell-based; in short: as §5
Heart [25] = test: Cardioprotective activity against Langendorff isolated Sprague-Dawley rat heart ischemia-reperfusion injury model assessed as improvement in LVDP at 3 uM administered for 10 mins as infusion followed by 30 mins of global ischemia and 60 mins of reperfusion; type: functional, tissue-based; in short: as §2
Heart [26] = test: Cardioprotective activity against Langendorff isolated Sprague-Dawley rat heart ischemia-reperfusion injury model assessed as suppression of creatine kinase release at 3 uM administered for 10 mins as infusion followed by 30 mins of global ischemia and 60 mins of reperfusion; type: functional, tissue-based; in short: as §2
Jurkat [27] = test: Cytoprotective activity against Z-VAD-induced necroptosis in human Jurkat cells assessed as increase in cell viability at 30 uM incubated for 1 hr followed by Z-VAD stimulation by Alamar blue assay; type: functional, cell-based
In short: (§6)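 Jurkat necroptosis induced with FasL (100 ng/mL, 20 h) together with Z-VAD (100 μM) or cycloheximide (5 μM). Test agents were run at 10 μM alongside a necroptosis inhibitor at 30 μM. Viability read by AlamarBlue; morphology examined by phase-contrast imaging.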

Jurkat [28] = test: Cytoprotective activity against CHX-induced necroptosis in human Jurkat cells assessed as increase in cell viability at 30 uM incubated for 1 hr followed by CHX stimulation by Alamar blue assay; type: functional, cell-based; in short: as §6
Jurkat [29] = test: Cytoprotective activity against FasL-induced necroptosis in human Jurkat cells assessed as increase in cell viability at 30 uM incubated for 1 hr followed by FasL stimulation measured after 20 hrs by phase contrast microscopy; type: functional, cell-based; in short: as §6
Jurkat [30] = test: Cytoprotective activity against Z-VAD-induced necroptosis in human Jurkat cells assessed as increase in cell viability at 30 uM incubated for 1 hr followed by Z-VAD stimulation by phase contrast microscopy; type: functional, cell-based; in short: as §6
Jurkat [31] = test: Cytoprotective activity against FasL-induced necroptosis in human Jurkat cells assessed as increase in cell viability at 30 uM incubated for 1 hr followed by FasL stimulation measured after 20 hrs by Alamar blue assay; type: functional, cell-based; in short: as §6
Jurkat [32] = test: Cytoprotective activity against CHX-induced necroptosis in human Jurkat cells assessed as increase in cell viability at 30 uM incubated for 1 hr followed by CHX stimulation by phase contrast microscopy; type: functional, cell-based; in short: as §6
HL-60 [33] = test: Cytoprotective activity against H2O2-induced necrosis in human HL60 cells assessed as increase in cell viability at 1 to 10 uM incubated for 1 hr followed by H2O2 stimulation measured after 3 hrs by Alamar blue assay; type: functional, cell-based; in short: as §1

Compound: CNC1=C(c2cn(C)c3ccccc23)C(=O)N(C)C1=O
IC50 (HL-60 [1]): 910 nM

Compound: CN1C(=O)C(NCCN)=C(c2cn(C)c3ccccc23)C1=O.Cl
mortality (Rattus norvegicus [2]): 20%
Time (Rattus norvegicus [3]): 57 s
mortality (Rattus norvegicus [4]): 0%
mortality (Rattus norvegicus [5]): 20%
Time (Rattus norvegicus [6]): 0 s
Time (Rattus norvegicus [7]): 38.2 s

Compound: CCCCNC1=C(c2cn(C)c3ccccc23)C(=O)N(C)C1=O
IC50 (HL-60 [1]): 420 nM

Compound: CCCCCCNC1=C(c2cn(C)c3ccccc23)C(=O)N(C)C1=O
IC50 (HL-60 [1]): 380 nM

Compound: CN1C(=O)C(NCCCCN)=C(c2cn(C)c3ccccc23)C1=O
IC50 (HL-60 [1]): 1300 nM

Compound: O=C1NCCc2c(OCCCCN3CCCCC3)cccc21
Activity (HL-60 [8]): inactive

Stability [12]: Unstable
Compound: CCCNC1=C(c2cn(C)c3ccccc23)C(=O)N(C)C1=O
IC50 (HL-60 [1]): 440 nM
Activity (Heart [9]): Active
IC50 (H9c2 [10]): 4400 nM
Activity (Heart [11]): Active
Activity (H9c2 [13]): Non-Toxic

Compound: CN1C(=O)C(NCCCN)=C(c2cn(C)c3ccccc23)C1=O
IC50 (HL-60 [1]): 1300 nM

Compound: Cn1cnc(N)c2ncnc1-2
Activity (HL-60 [14]): inactive

Compound: COC(=O)C[C@H](NC(=O)[C@H](C)NC(=O)[C@@H](NC(=O)OCc1ccccc1)C(C)C)C(=O)O (Cbz-Val-Ala-Asp(OMe)-OH)
Activity (HL-60 [15]): Active
Activity (HL-60 [16]): Active
Activity (Jurkat [17]): Active
Activity (HL-60 [18]): inactive
Activity (HL-60 [19]): Active
Activity (HL-60 [20]): inactive
Activity (HL-60 [21]): Active
Activity (HL-60 [22]): Active
Activity (HL-60 [23]): Active
Activity (Jurkat [24]): Active

Compound: CN1C(=O)C(NCCN)=C(c2cn(C)c3ccccc23)C1=O [listing 1 of 2 here]
Activity (Heart [25]): Active
Activity (Heart [26]): Active

Compound: CN1C(=O)C(c2c[nH]c3ccccc23)=C(c2cn(CCCN)c3ccccc23)C1=O
IC50 (H9c2 [10]): 3000 nM
Activity (H9c2 [13]): Toxic

Compound: CN1C(=O)C(NCCN)=C(c2cn(C)c3ccccc23)C1=O [listing 2 of 2 here]
IC50 (HL-60 [1]): 1000 nM
IC50 (H9c2 [10]): 4900 nM
Stability [12]: Stable
Activity (H9c2 [13]): Non-Toxic

Compound: CN1C(=O)C(Cc2c[nH]c3ccccc23)NC1=S (configuration not stated)
Activity (Jurkat [27]): Active
Activity (Jurkat [28]): Active
Activity (Jurkat [29]): Active
Activity (Jurkat [30]): Active
Activity (Jurkat [31]): Active
Activity (Jurkat [32]): Active
Activity (HL-60 [33]): inactive

Compound: CN1C(=O)C(NCCCCO)=C(c2cn(C)c3ccccc23)C1=O
IC50 (HL-60 [1]): 1100 nM

Compound: CN1C(=O)C(NCCO)=C(c2cn(C)c3ccccc23)C1=O
IC50 (HL-60 [1]): 1300 nM

Compound: CN1C(=O)C(NCCCO)=C(c2cn(C)c3ccccc23)C1=O
IC50 (HL-60 [1]): 1900 nM
